Measurements as given in ChEMBL document CHEMBL1127532, “Presynaptic cholinergic modulators as potent cognition enhancers and analgesic drugs. 1. Tropic and 2-phenylpropionic acid esters” (J Med Chem, 1994).
Activity calls are given as the source filed them.

Tests used:
[1] = organism: Mus musculus; test: Analgesic activity as percentage analgesic efficacy on male albino Swiss-Webster mice with the hotplate test; Inactive; format: functional
In short: (§1)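 Hot-plate test at 52.5 ± 0.1 °C, 45 s cutoff, compound dosed at its maximal nontoxic dose (the highest dose giving no visible behavioural change to blinded observers). Efficacy = (maximum reaction time − pretest time) / the same difference for morphine-HCl 8 mg/kg sc × 100.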

[2] = target: Muscarinic acetylcholine receptor (Mus musculus) (UniProt Q920H4+Q9ERZ4+P12657+P32211+Q9ERZ3); test: Analgesic activity after subcutaneous administration in male albino Swiss-Webster mice with the hotplate test; format: functional, organism-based
In short: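 Mouse hot-plate test, plate held at 52.5 ± 0.1 °C with a 45 s cutoff. Drug given subcutaneously, 8 to 20 mice per test. Potency expressed as ED50.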

[3] = organism: Mus musculus; test: Analgesic activity as percentage analgesic efficacy on male albino swiss-webster mice with the hotplate test; format: functional; set-up: concentration or dose not given beside the values; in short: as §1
[4] = target: Muscarinic acetylcholine receptor; test: Binding affinity for [3H]QNB in membrane preparations from rat brain tissue
In short: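 [3H]QNB binding to rat brain membrane preparations. pKi calculated with the LIGAND program, mean of at least three experiments.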

[5] = organism: Mus musculus; test: The compound was evaluated for the analgesic activity as percentage analgesic efficacy on male albino Swiss-Webster mice with the hotplate test; inactive; format: functional, organism-based; in short: as §1
[6] = organism: Mus musculus; test: The compound was evaluated for the analgesic activity as percentage analgesic efficacy on male albino Swiss-Webster mice with the hotplate test;Inactive; format: functional, organism-based; in short: as §1

| Compound | Analgesic efficacy [1] | ED50 [2] [mg/kg] | Analgesic efficacy [3] [%] | also measured |
| --- | --- | --- | --- | --- |
| CN1C2CCC1CC(OC(=O)C(Cl)c1ccccc1)C2 (configuration not stated) | inactive |  |  |  |
| CC(C(=O)OC1CC2CCC(C1)N2C)c1ccc(Br)cc1 (single isomer, unassigned; (+)) |  | 17 | 92 |  |
| CCN(CC)CCOC(=O)C(C)c1ccc(Br)cc1 (configuration not stated) | inactive |  |  |  |
| CC(C(=O)OC1CC2CCC(C1)N2C)c1ccc([N+](=O)[O-])cc1 (configuration not stated) |  | 18 | 38 |  |
| CCN1C2CCC1CC(OC(=O)C(CO)c1ccccc1)C2 (configuration not stated) |  | 7.3 | 33 |  |
| CC(C(=O)OC1CC2CCC(C1)N2C)c1ccc(Cl)c(Cl)c1 (configuration not stated) |  | 1 | 42 |  |
| CN1C2CCC1CC(OC(=O)Cc1ccc(Br)cc1)C2 (configuration not stated) | inactive |  |  |  |
| CC(C(=O)OC1CC2CCC(C1)N2C)c1ccc(Br)cc1 (stereo in doubt; (-)-19) |  | 16 | 83 |  |
| CC(C(=O)OC1CC2CCC(C1)N2C)c1ccc(Cl)cc1.O=C(O)/C=C\C(=O)O (configuration not stated) |  | 36 | 83 | Log Ki [4]: -7.02 |
| CC(C(=O)OC1CC2CCC(C1)N2Cc1ccccc1)c1ccc(Br)cc1 (configuration not stated) |  | 28 | 34 |  |
| CC(COC1CC2CCC(C1)N2C)c1ccc(Br)cc1 (configuration not stated) |  | 32 | 45 |  |
| CC(C(=O)OC1CC2CCC(C1)N2C)c1ccc(C(F)(F)F)cc1 (configuration not stated) |  | 31 | 26 |  |
| CCN(CC)CC#CCOC(=O)C(CO)c1ccccc1.O=C(O)C(Oc1ccccc1)C(Oc1ccccc1)C(=O)O (configuration not stated) | inactive |  |  |  |
| CC(Cc1ccc(Cl)cc1)C(=O)OC1CC2CCC(C1)N2C (configuration not stated) | inactive |  |  |  |
| CC(C(=O)OC1CC2CCC(C1)N2C)c1ccc(F)cc1 (configuration not stated) |  | 31 | 79 |  |
| CC(C(=O)OC1CC2CCC(C1)N2C)c1ccc(Br)cc1 (racemic) |  |  | 101 |  |
| COc1ccc(C(C)C(=O)OC2CC3CCC(C2)N3C)cc1 (configuration not stated) |  | 32 | 97 |  |
| CN1C2CCC1CC(OC(=O)Cc1ccccc1)C2 (configuration not stated) | inactive |  |  |  |
| CC(C(=O)OC1CC2CCC(C1)N2C)c1cccs1 (configuration not stated) |  | 5.4 | 21 |  |
| CCN1C2CCC1CC(OC(=O)C(C)c1ccc(Br)cc1)C2 (configuration not stated) |  |  |  | Analgesic efficacy [5]: inactive |
| CN1[C@@H]2CC[C@H]1C[C@H](OC(=O)[C@H](CO)c1ccccc1)C2 | inactive |  |  |  |
| CCN(CC)CC#CCOC(=O)C(C)c1ccc(Br)cc1 (configuration not stated) | inactive |  |  |  |
| CN1C2CCC1CC(OC(=O)C(CO)c1ccc(Cl)cc1)C2 (configuration not stated) |  | 0.6 | 37 |  |

| Compound | Analgesic efficacy [1] | ED50 [2] [mg/kg] | Analgesic efficacy [3] [%] | also measured |
| --- | --- | --- | --- | --- |
| CC(C(=O)OC1CC2CCC(C1)N2C)c1ccc(N)cc1 (configuration not stated) |  | 6 | 41 |  |
| CC(C(=O)OC1CC2CCC(C1)N2C)c1ccsc1 (configuration not stated) |  | 22 | 44 |  |
| O=C(OC1CC2CCC(C1)N2)C(CO)c1ccccc1 (configuration not stated) |  | 5 | 35 |  |
| CC(C(=O)OCCCN(C)C)c1ccc(Br)cc1 (configuration not stated) | inactive |  |  |  |
| CN1CCC(OC(=O)C(CO)c2ccc(Cl)cc2)CC1 (configuration not stated) |  | 5 | 26 |  |
| COc1ccc(C(CO)C(=O)OC2CC3CCC(C2)N3C)cc1 (configuration not stated) | inactive |  |  |  |
| CC(C(=O)OC1CC2CCC(C1)N2C)c1ccccc1Br (configuration not stated) |  | 30 | 62 |  |
| CCN(CC)CCOC(=O)C(CO)c1ccc(Cl)cc1 (configuration not stated) | inactive |  |  |  |
| C[C@@H](C(=O)OC1CC2CCC(C1)N2C)c1ccccc1 (some centres not stated) |  |  |  | Analgesic efficacy [6]: inactive |
| CC(C(=O)OC1CC2CCC(C1)N2C)c1ccc(N(C)C)cc1 (configuration not stated) | inactive |  |  |  |
| CC(C(=O)OC1CC2CCC(C1)N2C)c1ccccc1Cl (configuration not stated) |  | 36 | 83 |  |
| CC(C(=O)OC1CCN(C)CC1)c1ccc(Br)cc1 (configuration not stated) | inactive |  |  |  |
| CN1[C@@H]2CC[C@H]1C[C@H](OC(=O)[C@@H](CO)c1ccccc1)C2 |  | 0.7 | 41 |  |
| CC(C(=O)OC1CC2CCC(C1)N2C)c1ccc(Br)cc1.O=C(O)/C=C\C(=O)O (racemic) |  |  |  | Log Ki [4]: -6.96 |
| CCC(C(=O)OC1CC2CCC(C1)N2C)c1ccc(Br)cc1 (configuration not stated) |  | 33 | 81 |  |
| CN1[C@@H]2CC[C@H]1C[C@@H](OC(=O)C(CO)c1ccccc1)C2 (mixture of isomers) |  | 0.7 | 42 |  |
| C[C@H](C(=O)OC1CC2CCC(C1)N2C)c1ccccc1 (some centres not stated) |  | 3.1 | 29 |  |
| CC(C(=O)OC1CC2CCC(C1)N2)c1ccc(Br)cc1 (configuration not stated) | inactive |  |  |  |
| CC(C)Cc1ccc(C(C)C(=O)OC2CC3CCC(C2)N3C)cc1 (configuration not stated) |  | 27 | 40 |  |
| CN(C)CCCOC(=O)C(CO)c1ccccc1.O=C(O)C(Oc1ccccc1)C(Oc1ccccc1)C(=O)O (configuration not stated) | inactive |  |  |  |
| CC(C(=O)OC1CC2CCC(C1)N2C)c1cccc(Cl)c1 (configuration not stated) |  | 37 | 71 |  |
| CC(C(=O)OC1CC2CCC(C1)N2C)c1ccccc1 (racemic) |  | 5 | 35 |  |
